An excerpt weighted towards active compounds, which were near 3.6% of everything screened.
NS3 helicase inh: HCV NS3 helicase inhibition; 290,000 compounds, 0.56% hits; NS3 helicase DNA unwinding, Cy5 molecular beacon fluorescence; inhibition, % at 10.9 µM;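 active means inhibition above the mean of all tested compounds plus 3 SD, set per campaign, cut at about 35% in these data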;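 further: 0% = DMSO wells and 100% = thioflavine S control wells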
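System: HCV NS3 helicase fragment; control set: DMSO and thioflavine S; technique: Cy5 fluorescence at 0 and 60 min, beacon hairpin quenching; reagent: beacon DNA duplex substrate plus ATP; replicates: singlicate; schedule: 1 h reaction at 25 °C, ATP-initiated; medium: MOPS buffer pH 6.5 with MgCl2, DTT, Tween20, BSA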
FGF22 binding: shifts melting point of recombinant human FGF22; Q9HCT0; recombinant FGF22 thermal shift, SYPRO orange fluorescence; percent of sucrose octasulfate shift, DMSO zero; activity (Tm shift, normalised), % at 9.99 µM; 340,000 compounds, 1.5% hits; AID 651658;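 active means mean Tm shift, scaled 0 neutral to 100 positive control, at about 1.3% or above, every replicate too, limit read from the data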
Target sequence (Q9HCT0 whole entry, looked up): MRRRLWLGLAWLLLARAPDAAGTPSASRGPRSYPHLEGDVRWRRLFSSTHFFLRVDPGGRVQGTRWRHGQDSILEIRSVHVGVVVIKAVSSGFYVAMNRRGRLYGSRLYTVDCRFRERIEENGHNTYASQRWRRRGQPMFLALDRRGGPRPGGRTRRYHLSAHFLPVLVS
NR3A LBD binder: NR3A (human) ligand-binding domain modulation. 340,000 compounds, 2.5% hits. AID 1259313. Tm shift relative to glycine control, % at 25 µM. NR3A LBD differential scanning fluorimetry, Tm shift; 0% = protein alone, 100% = glycine-bound protein;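 active means melting temperature shift of at least 10% of the positive control shift, at one fixed dose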
FID counter: counter-screen for HCV NS3 helicase inhibitors: DNA intercalator displacement; AID 1845; DNA fluorescent intercalator displacement, fluorescence; inhibition, % at 7.9 µM; 290,000 compounds, 0.17% hits; in the data active means inhibition above about 37%;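 further: 0% = vehicle and 100% = reference compound; higher means more ethidium bromide displaced from hairpin DNA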
EBNA-1 inhibitor: blocks EBNA-1 binding to DNA | inhibition, % at 14.8 µM | EBNA-1 DNA binding, fluorescence polarization | 300,000 compounds, 0.34% hits; in the data active means inhibition above about 28%
ZTA counter: ZTA (EBV) inhibition in EBNA-1 counter-screen; P03206; ZTA-DNA binding, fluorescence polarization; inhibition, % at 11 µM; 320,000 compounds, 0.15% hits; AID 2234; in the data active means inhibition above about 33%
Target sequence (P03206 whole entry, looked up): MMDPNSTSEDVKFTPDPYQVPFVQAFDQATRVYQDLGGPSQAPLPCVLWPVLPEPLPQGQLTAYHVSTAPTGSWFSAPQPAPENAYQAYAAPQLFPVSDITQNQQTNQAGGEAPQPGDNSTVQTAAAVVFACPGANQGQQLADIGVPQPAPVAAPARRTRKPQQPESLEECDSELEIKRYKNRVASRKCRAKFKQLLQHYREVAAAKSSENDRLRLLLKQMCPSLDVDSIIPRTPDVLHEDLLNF
* = called active by the depositor; . = no result shown.

SMILES	NS3 helicase inh	FGF22 binding	NR3A LBD binder	FID counter	EBNA-1 inhibitor	ZTA counter
CN(C)CCCNC(=O)C[C@H]1C=C[C@H](NC(=O)Cc2cccnc2)[C@@H](CO)O1	.	-0.1	.	.	.	.
CC(C)CNC(=O)c1cc([N+](=O)[O-])ccc1N1CCCCC1	4.6	43.2*	-2.2	-10.7	-9.4	-26.9
O=C1C=C(c2ccc3c(c2)OCO3)C[C@@H](c2ccc3c(c2)OCO3)C1	.	-0.1	0.8	.	.	-8.0
CCCCn1c(N)c(N(CC(C)C)C(=O)CSc2nnc(-c3ccc(Cl)cc3)o2)c(=O)[nH]c1=O	.	-0.2	10.1*	.	5.0	-14.9
COc1ccc(Nc2nc(-c3cccs3)nc3ccccc23)c(OC)c1	-17.0	.	-5.8	5.1	-9.7	-2.3
COc1ccc(C(=O)c2ccc3oc(-c4ccc(OC)cc4)c(-c4ccc(O)cc4)c3c2)cc1	.	-0.2	11.1*	.	.	.
COc1cccc(NC(=O)CN(C)C(=O)CN2C(=O)NC3(CCCC3)C2=O)c1	.	-0.5	14.4*	.	3.8	0.5
O=C(NS(=O)(=O)c1ccccc1)c1cccc(Br)c1	10.6	0.0	20.6*	-0.1	-1.8	-7.7
COc1ccccc1/C=C/C(=O)OCCCN(C)C	1.7	43.6*	-1.8	0.9	1.1	3.2
Cc1ccccc1NCC(=O)N/N=C/c1c[nH]c2ccccc12	-9.1	0.0	23.9*	20.9	-11.9	-10.2
C[C@@H]1CN([C@H](C)CO)C(=O)c2cccc(NC(=O)c3cnccn3)c2O[C@H]1CN(C)S(=O)(=O)c1cccs1	.	0.0	.	.	.	.
C[C@@H]1CN([C@@H](C)CO)C(=O)c2cc(NC(=O)Nc3ccc(C(F)(F)F)cc3)ccc2O[C@H]1CN(C)Cc1ccc(C(=O)O)cc1	.	0.1	.	.	.	.
Cc1ccccc1COc1ccc(/C=C(\C#N)C(N)=O)cc1	3.5	43.9*	6.4	-4.8	-3.9	3.2
C=CCN(C(=O)c1csnn1)C(C(=O)NC1CCCCC1)c1ccc(C)cc1 (stereo not given)	8.3	-0.2	-2.0	-37.0	-11.0	-6.8
Clc1cccc(Cc2c(-c3ccco3)nc3ccc(Br)cn23)c1	.	-0.1	.	.	.	.
CCOC(=O)Nc1ccc2c(c1)Nc1ccccc1S2	-2.0	.	12.3*	-12.8	5.3	9.0
O=C(COc1cccc(F)c1)Nc1nc(-c2ccccn2)cs1	.	43.7*	.	.	.	.
CCN(C(=O)COC(=O)c1cc(-c2ccc(C)o2)nc2ccccc12)C1CCS(=O)(=O)C1 (stereo not given)	0.2	0.1	-0.6	-22.6	0.8	6.4
Cc1ccc(Nc2nc(N)c(C#N)c(CC#N)c2C#N)cc1	7.5	44.0*	0.1	-8.7	1.3	-4.4
O=C1N=c2ccccc2=C1c1sc(=S)n(Cc2ccccc2Cl)c1O	0.2	-0.1	19.4*	-5.0	1.8	-4.7
CC(=O)Nc1ccc(N2S(=O)(=O)c3ccccc3S2(=O)=O)cc1	3.6	.	11.0*	0.8	1.4	3.5
O=C(Nc1nc(-c2ccccc2)cs1)c1ccco1	-4.0	-0.1	-21.5	-0.1	-2.6	0.5
CCOC(=O)c1c(-c2ccc(OC)cc2)oc2cc(Br)c(O)cc12	1.7	-0.2	12.7*	-4.3	11.1	11.5
C[C@H]1CN([C@@H](C)CO)S(=O)(=O)c2ccc(C3=CCCCC3)cc2O[C@H]1CN(C)C(=O)Nc1ccc2c(c1)OCO2	.	1.2	.	.	.	.
O=C1N/C(=N\S(=O)(=O)c2ccccc2)S/C1=C\c1cc([N+](=O)[O-])ccc1O	-9.6	0.1	14.0*	2.5	4.8	19.3
SMILES	NS3 helicase inh	FGF22 binding	NR3A LBD binder	FID counter	EBNA-1 inhibitor	ZTA counter
C[C@H]1CCCCO[C@@H](CN(C)C(=O)NC2CCCCC2)[C@@H](C)CN([C@@H](C)CO)C(=O)c2cc(NS(=O)(=O)c3cccs3)ccc2O1	.	-0.5	.	.	.	.
COc1ccc(C(=O)/C=C/Nc2cccc(O)c2)cc1	3.5	.	18.8*	-16.8	1.6	-11.3
COc1cccc(-c2cnc3c(c2)C(=O)N([C@@H](C)CO)C[C@H](C)[C@H](CN(C)Cc2ccncc2)O3)c1	.	0.2	.	.	.	.
COc1ccc(CN(C)C[C@H]2OCCCC[C@H](C)Oc3ccc(NC(=O)Nc4ccccc4)cc3C(=O)N([C@H](C)CO)C[C@H]2C)cc1	.	0.0	.	.	.	.
NNC(=O)C1CCCN1S(=O)(=O)c1ccc(Cl)cc1 (stereo not given)	-1.8	43.1*	-2.1	-5.7	-0.3	-4.9
CC(=O)N1[C@@H](CO)[C@H](c2ccccc2)[C@@H]1CN(C(=O)NC(C)C)C1CCCC1	.	-0.2	.	.	.	.
CCOc1cccc2sc(N(CCCN(C)C)C(=O)c3ccc(S(=O)(=O)N(CC)Cc4ccccc4)cc3)nc12	-42.1	0.2	-3.3	37.3*	4.8	-4.5

High-throughput results deposited in PubChem BioAssay by several laboratories.
